Among the data in PubChem BioAssay AID489015 (The Scripps Research Institute Molecular Screening Center, 2010) are growth inhibition values, retold here.

Active and inactive are the calls of the source.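 The calls were made as follows: active = malaria parasite growth inhibition in red cells reaching a set limit in at least one replicate; inactive = below that limit in every replicate.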

This assay relates to P. falciparum 3D7 in RBCs, 3H-hypoxanthine incorporation, 48 h. In words: single-dose antimalarial blood-stage activity – cell-based, radiolabel, RBCs, powder samples, M18AAP inhibitor project, late-stage follow-up (AID 489015). The settings on record: at 10 µM; active compounds read high. The method in brief: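 Times: 48 h exposure, 37 °C, low-oxygen gas mix / System: P. falciparum 3D7 in erythrocytes / Compound: 10 µM single dose, DMSO ≤1% / Buffer or medium: hypoxanthine-free RPMI 1640, 10% serum / Detection: Radiotracer incorporation measured by beta counting of harvested cells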

In the case of `OC(Cn1cnnc1)c1ccccc1` (stereo unspecified), the growth inhibition was 0% (inactive).

Regarding `NCCc1ccc(O)c(O)c1`, the growth inhibition is 0.5% (inactive).

`CCOC(=O)C1=C(CS(=O)(=O)c2ccc(F)cc2)NC(=O)NC1c1ccc(O)c(O)c1` (stereo unspecified): the growth inhibition is 0.667% (inactive).

`O=c1c2c([N+](=O)[O-])cc([N+](=O)[O-])cc2sn1Cc1ccccc1`: the growth inhibition is 5.11% (inactive).

Consider `O=C(Nc1ccc(Cl)cc1Cl)Nn1cnnc1`, for which the growth inhibition was 0% (inactive).

For the compound `O=C(O)c1cn[nH]c1-n1cnnn1`, the growth inhibition was 3.83% (inactive).

For the compound `Cc1ccc(NC(=S)Nn2cnnc2)c(C)c1`, the growth inhibition is 0% (inactive).

For the compound `O=C(NC(=S)Nn1cnnc1)c1ccccc1Br`, the growth inhibition is 0% (inactive).

As to `Oc1ccc(C2=Nn3c(nnc3-c3ccco3)SC2)cc1O`, the growth inhibition is 20.8% (inactive).

With `Cc1nc2ccccn2c1C(=O)NNC(=O)Nc1ccccc1`, the growth inhibition is 0.667% (inactive).

`O=C(Nc1cccc(Cl)c1Cl)Nn1cnnc1`: the growth inhibition was 1% (inactive).

For `O=C(Nc1ccc(Br)cc1Cl)Nn1cnnc1`, the growth inhibition is 4.67% (inactive).

`CS(=O)(=O)c1ccc2c(c1)sc1nc(=O)c(/C=C3/C=CC(=O)C(O)=C3)c(N)n12`: the growth inhibition was 22.6% (inactive).

Consider `CCc1ccccc1NC(=S)Nn1cnnc1`, for which the growth inhibition was 0% (inactive).

Regarding `O=C(COc1ccccc1C(=O)N/N=C/c1ccc(O)c(O)c1)N/N=C/c1ccc(O)c(O)c1`, the growth inhibition is 66%.

As to `COC(=O)CN(n1cnnc1)S(=O)(=O)c1ccccc1Cl`, the growth inhibition is 4.5% (inactive).

With `O=C(CSc1ncn[nH]1)OCN1C(=O)c2ccccc2C1=O`, the growth inhibition was 3% (inactive).

As for `O=C(Nc1ccccc1Cl)Nn1cnnc1`, the growth inhibition is 7.83% (inactive).

In the case of `Cc1cc(C)cc(C(=O)n2cnnc2N)c1`, the growth inhibition is 44.8%.

`CC(C)n1c(SCC(=O)Nc2nncs2)nnc1-c1ccco1`: the growth inhibition was 1.33% (inactive).

For the compound `S=C(Nc1cc(Cl)ccc1Cl)Nn1cnnc1`, the growth inhibition is 0% (inactive).

In the case of `COc1cc([N+](=O)[O-])ccc1NC(=S)Nn1cnnc1`, the growth inhibition is 8.67% (inactive).

Take `Br/C(C=Nn1cnnc1)=C\c1ccccc1`: the growth inhibition is 71.8%.

In the case of `CCN(CC)S(=O)(=O)c1ccc(C(=O)Nn2cnnc2)cc1`, the growth inhibition was 0.5% (inactive).

`O=c1c(O)c(-c2ccc(O)c(O)c2)oc2cc(O)cc(O)c12`: the growth inhibition was 0% (inactive).

`O=[N+]([O-])c1cc([N+](=O)[O-])c2cccnc2c1Oc1ccccc1O`: the growth inhibition is 13.4% (inactive).

In the case of `CC1=NNC(=O)/C1=C\c1cn(-c2ccccc2)nc1-c1ccc(F)cc1`, the growth inhibition is 20.7% (inactive).

As to `Oc1ccc(-c2csc(-c3cccnc3)n2)cc1O`, the growth inhibition is 7.67% (inactive).

Take `COc1ccc(C(=O)n2cnnc2N)cc1`: the growth inhibition was 2.5% (inactive).

Regarding `Cc1c(Cl)cccc1NC(=O)Nn1cnnc1`, the growth inhibition was 9.17% (inactive).

Regarding `Cc1nc(-c2ccc(O)c(O)c2)cs1`, the growth inhibition was 0.778% (inactive).

Consider `CN1CCc2cccc3c2[C@@H]1Cc1ccc(O)c(O)c1-3`, for which the growth inhibition was 87%.

As to `Oc1cc(O)c2c(c1)O[C@H](c1ccc(O)c(O)c1)[C@H](O)C2`, the growth inhibition was 1% (inactive).

For `COC(=O)CN(n1cnnc1)S(=O)(=O)c1ccc(C)cc1`, the growth inhibition was 0% (inactive).

Regarding `O=C(CSc1nc2ccccc2c(=O)[nH]1)c1ccc(O)c(O)c1`, the growth inhibition was 8.89% (inactive).

In the case of `COC(=O)CN(n1cnnc1)S(=O)(=O)c1ccccc1`, the growth inhibition is 1.67% (inactive).

For `Oc1ccc(CCNc2c3ccccc3nc3ccccc23)cc1O`, the growth inhibition is 96.3%.

`O=S(=O)(Nn1cnnc1)c1ccccc1`: the growth inhibition is 3% (inactive).

On to `COc1ccc(Cl)cc1NC(=O)Nn1cnnc1`, for which the growth inhibition is 5.83% (inactive).

`COc1ccc2nc(C)cc(SCC(=O)N/N=C/c3ccc(O)c(O)c3)c2c1`: the growth inhibition was 3.22% (inactive).

For `CN1C(=O)N(c2cccc3ccccc23)C(n2cncn2)C1(C)C` (stereo unspecified), the growth inhibition is 0% (inactive).

Regarding `O=C(O)c1ccc(O)c(O)c1`, the growth inhibition is 7.17% (inactive).

Regarding `Oc1ccc(/C=C/c2cc(O)cc(O)c2)cc1`, the growth inhibition was 1.33% (inactive).

`O=C(CSc1nn(-c2ccccc2)c(=S)s1)Nn1cnnc1`: the growth inhibition is 0% (inactive).

As to `O=C(Nc1cc(Cl)ccc1Cl)Nn1cnnc1`, the growth inhibition was 1.5% (inactive).

`O=C(Nn1cnnc1)c1csc2ccccc12`: the growth inhibition is 0% (inactive).

Take `Cc1cc(OCC(=O)Nn2cnnc2)ccc1Br`: the growth inhibition is 3.67% (inactive).

For the compound `O=C(CSc1ncn[nH]1)Nc1nc(-c2ccccc2)ns1`, the growth inhibition is 4.5% (inactive).

`Cc1cccc(NC(=S)Nn2cnnc2)c1C`: the growth inhibition is 16.5% (inactive).

Take `Cc1ccc(-n2c(O)c(/C=N/n3cnnc3)c3ccccc3c2=O)cc1`: the growth inhibition is 3.33% (inactive).

Consider `Cc1ccc(Cl)cc1NC(=S)Nn1cnnc1`, for which the growth inhibition is 0% (inactive).

As to `CC1(C)CC(=O)c2c(oc3cc(O)c(O)cc23)C1`, the growth inhibition is 2.83% (inactive).

On to `Oc1ccc(-c2csc(-c3ccccc3)n2)cc1O`, for which the growth inhibition was 20.6%.

As for `COc1cccc2c(SCC(=O)N/N=C/c3ccc(O)c(O)c3)cc(C)nc12`, the growth inhibition was 1.5% (inactive).

As to `COc1cccc(-c2cc(C(=O)Nn3cnnc3)c3ccccc3n2)c1`, the growth inhibition is 7.11% (inactive).

For the compound `COc1cc(Br)cc(/C=N/c2ncn[nH]2)c1O`, the growth inhibition was 4.83% (inactive).

`Cc1ccc(Cl)cc1NC(=O)Nn1cnnc1`: the growth inhibition is 2.5% (inactive).

Consider `Cc1ccc([N+](=O)[O-])cc1-c1[nH]c(-c2ccc(O)c(O)c2)nc1-c1ccccc1`, for which the growth inhibition was 4.11% (inactive).

For the compound `CC1(C)CC2(CC(c3ccccc3F)c3ccc(O)c(O)c3O2)NC(=S)N1` (stereo unspecified), the growth inhibition is 0.167% (inactive).

With `Oc1ccc(-c2cn3ccccc3n2)cc1O`, the growth inhibition is 5.33% (inactive).

Regarding `O=C(Nn1cnnc1)c1ccccc1-c1ccccc1`, the growth inhibition was 0.5% (inactive).

For the compound `COc1cc([N+](=O)[O-])ccc1NC(=O)Nn1cnnc1`, the growth inhibition was 0% (inactive).

On to `O=C(CSc1nnc(-c2ccccc2)o1)Nn1cnnc1`, for which the growth inhibition was 11% (inactive).

For `O=C(O)CSc1ncn[nH]1`, the growth inhibition was 2.83% (inactive).

`Cc1cc(C)n2c(=S)[nH]nc2n1`: the growth inhibition was 35.6%.

Take `Nc1nncn1C(=O)CCCOc1ccc(Cl)cc1Cl`: the growth inhibition was 3.17% (inactive).

For the compound `O=c1[nH]c(=S)[nH]c(O)c1/C=C1\C=c2ccccc2=N1`, the growth inhibition is 2.67% (inactive).

`COC(=O)c1cc(C(=O)Nn2cnnc2)cc([N+](=O)[O-])c1`: the growth inhibition was 0% (inactive).

In the case of `O=C(CNC(=O)c1ccccc1)NCCc1ccc(O)c(O)c1`, the growth inhibition was 0.333% (inactive).

Take `O=c1[nH]c(CSc2ncn[nH]2)nc2ccccc12`: the growth inhibition was 1.83% (inactive).

In the case of `O=C(Nc1ccc([N+](=O)[O-])cc1)Nn1cnnc1`, the growth inhibition was 28.7% (inactive).

`O=C(Nc1ccc(Cl)c(Cl)c1)Nn1cnnc1`: the growth inhibition is 5.67% (inactive).

Turning to `CCC(C)c1ccc(O)c(N)c1` (stereo unspecified), the growth inhibition is 95.1%.

As to `Cc1cc(=O)[nH]c(SCC(=O)c2ccc(O)c(O)c2)n1`, the growth inhibition is 0.833% (inactive).

As to `O=C(Nc1cccc(C(F)(F)F)c1)Nn1cnnc1`, the growth inhibition was 0% (inactive).

On to `COc1ccc(NC(=O)NNC(=O)CCc2ccc(O)c(O)c2)cc1OC`, for which the growth inhibition was 5.67% (inactive).
